The source made the active and inactive calls. No cut-off for these calls is given here.
Legend:
[1] = target: Receptor-interacting serine/threonine-protein kinase 2 (Homo sapiens) (UniProt O43353); experiment: Inhibition of human RIPK2 assessed as remaining activity at 10 uM in presence of ATP by radiometric kinase assay relative to control
[2] = target: Mitogen-activated protein kinase 3 (Homo sapiens) (UniProt P27361); experiment: Inhibition of human ERK1 assessed as remaining activity at 10 uM in presence of ATP by radiometric kinase assay relative to control
[3] = target: T1, Ribosomal protein S6 kinase alpha-3 (Homo sapiens, UniProt P51812); experiment: Inhibition of human RSK2 assessed as remaining activity at 10 uM in presence of ATP by radiometric kinase assay relative to control
[4] = target: Serine/threonine-protein kinase Sgk1 (Homo sapiens) (UniProt O00141); experiment: Inhibition of human SGK1 assessed as remaining activity at 10 uM in presence of ATP by radiometric kinase assay relative to control
[5] = target: Ribosomal protein S6 kinase beta-1 (Homo sapiens) (UniProt P23443); experiment: Inhibition of human S6K1 assessed as remaining activity at 10 uM in presence of ATP by radiometric kinase assay relative to control
[6] = target: MAP kinase-interacting serine/threonine-protein kinase 2 (Homo sapiens) (UniProt Q9HBH9); experiment: Inhibition of human MNK2 assessed as remaining activity at 10 uM in presence of ATP by radiometric kinase assay relative to control
[7] = target: Calcium/calmodulin-dependent protein kinase kinase 2 (Homo sapiens) (UniProt Q96RR4); experiment: Inhibition of human CAMKKb assessed as remaining activity at 10 uM in presence of ATP by radiometric kinase assay relative to control
[8] = target: Serine/threonine-protein kinase PLK1 (Homo sapiens) (UniProt P53350); experiment: Inhibition of human PLK1 assessed as remaining activity at 10 uM in presence of ATP by radiometric kinase assay relative to control
[9] = target: Serine/threonine-protein kinase tousled-like 1 (Homo sapiens) (UniProt Q9UKI8); experiment: Inhibition of human TLK1 assessed as remaining activity at 10 uM in presence of ATP by radiometric kinase assay relative to control
[10] = target: Serine/threonine-protein kinase MARK2 (Homo sapiens) (UniProt Q7KZI7); experiment: Inhibition of human MARK2 assessed as remaining activity at 10 uM in presence of ATP by radiometric kinase assay relative to control
[11] = target: Dual specificity tyrosine-phosphorylation-regulated kinase 2 (Homo sapiens) (UniProt Q92630); experiment: Inhibition of human DYRK2 assessed as remaining activity at 10 uM in presence of ATP by radiometric kinase assay relative to control
[12] = target: Homeodomain-interacting protein kinase 2 (Homo sapiens) (UniProt Q9H2X6); experiment: Inhibition of human HIPK2 assessed as remaining activity at 10 uM in presence of ATP by radiometric kinase assay relative to control
[13] = target: Mitogen-activated protein kinase kinase kinase 9 (Homo sapiens) (UniProt P80192); experiment: Inhibition of human MLK1 assessed as remaining activity at 10 uM in presence of ATP by radiometric kinase assay relative to control
[14] = target: Fibroblast growth factor receptor 1 (Homo sapiens) (UniProt P11362); experiment: Inhibition of human FGF-R1 assessed as remaining activity at 10 uM in presence of ATP by radiometric kinase assay relative to control
[15] = target: Receptor tyrosine-protein kinase erbB-4 (Homo sapiens) (UniProt Q15303); experiment: Inhibition of human HER4 assessed as remaining activity at 10 uM in presence of ATP by radiometric kinase assay relative to control
[16] = target: Insulin receptor (Homo sapiens) (UniProt P06213); experiment: Inhibition of human IR assessed as remaining activity at 10 uM in presence of ATP by radiometric kinase assay relative to control
[17] = target: Interleukin-1 receptor-associated kinase 1 (Homo sapiens) (UniProt P51617); experiment: Inhibition of human IRAK1 assessed as remaining activity at 10 uM in presence of ATP by radiometric kinase assay relative to control
[18] = target: Tyrosine-protein kinase Lck (Homo sapiens) (UniProt P06239); experiment: Inhibition of human Lck assessed as remaining activity at 10 uM in presence of ATP by radiometric kinase assay relative to control
[19] = target: T1, Ribosomal protein S6 kinase alpha-3; experiment: Inhibition of human RSK2 at 10 uM in presence of ATP by radiometric kinase assay relative to control
[20] = target: Phosphorylase b kinase gamma catalytic chain, skeletal muscle/heart isoform (Homo sapiens, UniProt Q16816); experiment: Inhibition of PHKG1 (unknown origin) by FRET based Z-LYTE kinase assay
HT-29 = experiment: Induction of apoptosis in human HT-29 cells assessed as phosphorylation of H2AX on S139 in presence of gemcitabine by Western blotting analysis; format: functional, cell-based
SW-620 = experiment: Induction of apoptosis in human SW620 cells assessed as increased in cleaved PARP in presence of SN38 by Western blotting analysis; format: functional, cell-based
[21] = AUC (0 to infinity) in BALB/C mouse spleen at 10 mg/kg, po by LC/MS-MS analysis; format: ADME, organism-based
[22] = Half life in BALB/C mouse spleen at 10 mg/kg, iv by LC/MS-MS analysis; format: ADME, organism-based
In short: (§1)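 Female BALB/c mice received a single bolus of 10mg/kg, either i.v. or p.o. The oral vehicle was DPTW (10% DMSO, 20% PEG400, 5% Tween 80, 65% water). Plasma and spleen homogenates were extracted with methanol containing internal standards. Drug levels were measured by LC/MS-MS, and pharmacokinetic parameters were calculated from the concentration-time profiles.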

[23] = Half life in BALB/C mouse spleen at 10 mg/kg, po by LC/MS-MS analysis; format: ADME, organism-based; in short: as §1
Mus musculus [24] = experiment: In vivo inhibition of CHK1 in CRTac:Ncr-Fox1 athymic mouse xenografted with human Calu-6 cells assessed as enhanced phosphorylation CHK1 at […] on 150 mg/kg, po in presence of gemcitabine and carboplatin by Western blotting analysis; format: functional, organism-based
In short: (§2)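 Female CRTac:Ncr-Fox1(nu) athymic mice carried s.c. Calu6 xenografts. Tumors were taken 6h after the last inhibitor dose, lysed in CHAPS buffer, and immunoblotted with GAPDH as loading control.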

Mus musculus [25] = experiment: In vivo inhibition of total CHK1 in CRTac:Ncr-Fox1 athymic mouse xenografted with human Calu-6 cells at 150 mg/kg, po in presence of gemcitabine and carboplatin by Western blotting analysis; format: functional, organism-based; in short: as §2
[26] = Toxicity in Emu-Myc driven transgenic mouse transplant model of B-cell lymphoma assessed as reduction in weight of kidney at 150 mg/kg, po administered for 9 days; format: organism-based; settings: in vivo, 216 h, time 9 day
[27] = Toxicity in Emu-Myc driven transgenic mouse transplant model of B-cell lymphoma assessed as increase in weight of spleen at 150 mg/kg, po administered for 9 days; format: organism-based; settings: in vivo, 216 h, time 9 day
[28] = Toxicity in Emu-Myc driven transgenic mouse transplant model of B-cell lymphoma assessed as change in body temperature at 150 mg/kg, po administered for 9 days; format: organism-based; settings: in vivo, 216 h, time 9 day

T1 sequence (P51812 whole entry): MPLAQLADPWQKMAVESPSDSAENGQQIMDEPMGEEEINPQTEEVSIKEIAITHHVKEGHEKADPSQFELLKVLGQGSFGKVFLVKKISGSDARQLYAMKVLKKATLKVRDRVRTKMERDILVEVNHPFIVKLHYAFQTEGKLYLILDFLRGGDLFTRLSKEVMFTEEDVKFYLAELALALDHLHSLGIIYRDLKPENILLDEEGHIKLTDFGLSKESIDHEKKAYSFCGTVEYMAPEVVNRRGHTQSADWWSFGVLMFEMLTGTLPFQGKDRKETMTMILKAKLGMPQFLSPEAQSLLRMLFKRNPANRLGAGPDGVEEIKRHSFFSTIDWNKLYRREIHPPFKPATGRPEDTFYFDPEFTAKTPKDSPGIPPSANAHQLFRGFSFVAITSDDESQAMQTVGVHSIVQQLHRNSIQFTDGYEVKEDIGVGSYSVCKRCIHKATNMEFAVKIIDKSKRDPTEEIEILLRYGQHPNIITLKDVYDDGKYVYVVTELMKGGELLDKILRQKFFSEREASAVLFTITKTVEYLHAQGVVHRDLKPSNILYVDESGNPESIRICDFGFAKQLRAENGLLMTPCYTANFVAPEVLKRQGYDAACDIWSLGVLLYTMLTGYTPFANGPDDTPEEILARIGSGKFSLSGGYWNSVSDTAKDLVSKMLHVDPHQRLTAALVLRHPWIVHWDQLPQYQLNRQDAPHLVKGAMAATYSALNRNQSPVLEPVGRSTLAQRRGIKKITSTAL
Chain of MAP kinase-interacting serine/threonine-protein kinase 2 (Homo sapiens) (Q9HBH9 whole entry, looked up): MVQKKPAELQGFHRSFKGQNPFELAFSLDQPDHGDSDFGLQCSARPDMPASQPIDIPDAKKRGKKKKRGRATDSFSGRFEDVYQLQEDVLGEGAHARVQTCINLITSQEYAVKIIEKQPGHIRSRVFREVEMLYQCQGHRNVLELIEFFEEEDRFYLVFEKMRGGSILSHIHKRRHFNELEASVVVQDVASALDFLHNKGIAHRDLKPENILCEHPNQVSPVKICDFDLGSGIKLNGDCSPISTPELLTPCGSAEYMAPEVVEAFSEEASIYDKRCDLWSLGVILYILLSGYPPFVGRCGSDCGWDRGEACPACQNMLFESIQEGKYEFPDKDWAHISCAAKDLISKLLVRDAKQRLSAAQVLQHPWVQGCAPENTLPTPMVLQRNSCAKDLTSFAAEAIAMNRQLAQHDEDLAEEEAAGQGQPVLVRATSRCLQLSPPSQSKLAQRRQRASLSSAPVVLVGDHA
Chain of Calcium/calmodulin-dependent protein kinase kinase 2 (Homo sapiens) (Q96RR4 2-588 limits assumed): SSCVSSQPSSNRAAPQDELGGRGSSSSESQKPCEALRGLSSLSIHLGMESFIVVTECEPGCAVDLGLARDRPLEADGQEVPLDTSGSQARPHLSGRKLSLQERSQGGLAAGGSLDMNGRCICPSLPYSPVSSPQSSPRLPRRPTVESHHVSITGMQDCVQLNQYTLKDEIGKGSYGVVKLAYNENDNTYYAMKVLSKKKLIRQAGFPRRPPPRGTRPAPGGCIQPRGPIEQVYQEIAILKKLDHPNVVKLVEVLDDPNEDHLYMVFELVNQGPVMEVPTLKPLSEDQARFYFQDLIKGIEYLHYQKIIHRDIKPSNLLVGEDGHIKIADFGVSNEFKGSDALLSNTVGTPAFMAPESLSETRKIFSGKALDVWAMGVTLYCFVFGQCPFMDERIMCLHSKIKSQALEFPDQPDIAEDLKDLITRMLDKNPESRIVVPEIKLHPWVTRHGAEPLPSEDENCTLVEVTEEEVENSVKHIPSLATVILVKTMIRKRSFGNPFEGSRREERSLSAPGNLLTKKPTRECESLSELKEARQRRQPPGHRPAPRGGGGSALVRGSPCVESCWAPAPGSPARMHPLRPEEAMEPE
Chain of Interleukin-1 receptor-associated kinase 1 (Homo sapiens) (P51617 whole entry, looked up): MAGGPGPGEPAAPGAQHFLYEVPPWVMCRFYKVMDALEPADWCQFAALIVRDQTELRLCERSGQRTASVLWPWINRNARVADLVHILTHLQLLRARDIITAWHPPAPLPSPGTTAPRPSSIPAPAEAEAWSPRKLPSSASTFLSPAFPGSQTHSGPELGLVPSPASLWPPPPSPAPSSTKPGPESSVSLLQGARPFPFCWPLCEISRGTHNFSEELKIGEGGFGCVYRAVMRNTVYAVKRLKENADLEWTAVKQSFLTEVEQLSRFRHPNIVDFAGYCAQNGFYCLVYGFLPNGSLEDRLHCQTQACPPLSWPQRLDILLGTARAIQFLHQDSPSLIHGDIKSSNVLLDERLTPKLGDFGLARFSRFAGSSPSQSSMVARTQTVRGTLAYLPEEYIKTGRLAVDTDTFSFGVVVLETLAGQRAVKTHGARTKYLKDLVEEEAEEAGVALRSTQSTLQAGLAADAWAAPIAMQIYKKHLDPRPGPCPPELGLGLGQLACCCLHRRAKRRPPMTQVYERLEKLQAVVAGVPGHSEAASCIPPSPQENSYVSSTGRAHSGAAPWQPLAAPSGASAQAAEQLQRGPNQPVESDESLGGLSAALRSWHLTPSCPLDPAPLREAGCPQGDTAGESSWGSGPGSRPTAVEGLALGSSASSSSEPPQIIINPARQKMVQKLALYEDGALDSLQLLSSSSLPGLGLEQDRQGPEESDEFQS
Chain of Tyrosine-protein kinase Lck (Homo sapiens) (P06239 2-509 limits assumed): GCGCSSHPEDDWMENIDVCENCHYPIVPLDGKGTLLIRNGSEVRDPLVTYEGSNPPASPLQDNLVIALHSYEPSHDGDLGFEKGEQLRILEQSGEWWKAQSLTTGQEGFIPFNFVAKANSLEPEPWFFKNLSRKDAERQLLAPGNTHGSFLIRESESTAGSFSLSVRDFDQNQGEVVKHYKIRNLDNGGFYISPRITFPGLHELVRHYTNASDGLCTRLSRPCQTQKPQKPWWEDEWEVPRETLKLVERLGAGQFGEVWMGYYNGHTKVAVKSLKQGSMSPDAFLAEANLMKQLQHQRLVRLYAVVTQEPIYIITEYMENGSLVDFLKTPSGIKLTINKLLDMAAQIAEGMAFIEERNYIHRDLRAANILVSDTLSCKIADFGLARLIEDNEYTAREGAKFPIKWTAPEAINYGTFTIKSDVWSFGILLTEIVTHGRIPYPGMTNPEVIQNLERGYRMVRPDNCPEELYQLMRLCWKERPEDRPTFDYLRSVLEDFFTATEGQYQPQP
Chain of Homeodomain-interacting protein kinase 2 (Homo sapiens) (Q9H2X6 whole entry, looked up): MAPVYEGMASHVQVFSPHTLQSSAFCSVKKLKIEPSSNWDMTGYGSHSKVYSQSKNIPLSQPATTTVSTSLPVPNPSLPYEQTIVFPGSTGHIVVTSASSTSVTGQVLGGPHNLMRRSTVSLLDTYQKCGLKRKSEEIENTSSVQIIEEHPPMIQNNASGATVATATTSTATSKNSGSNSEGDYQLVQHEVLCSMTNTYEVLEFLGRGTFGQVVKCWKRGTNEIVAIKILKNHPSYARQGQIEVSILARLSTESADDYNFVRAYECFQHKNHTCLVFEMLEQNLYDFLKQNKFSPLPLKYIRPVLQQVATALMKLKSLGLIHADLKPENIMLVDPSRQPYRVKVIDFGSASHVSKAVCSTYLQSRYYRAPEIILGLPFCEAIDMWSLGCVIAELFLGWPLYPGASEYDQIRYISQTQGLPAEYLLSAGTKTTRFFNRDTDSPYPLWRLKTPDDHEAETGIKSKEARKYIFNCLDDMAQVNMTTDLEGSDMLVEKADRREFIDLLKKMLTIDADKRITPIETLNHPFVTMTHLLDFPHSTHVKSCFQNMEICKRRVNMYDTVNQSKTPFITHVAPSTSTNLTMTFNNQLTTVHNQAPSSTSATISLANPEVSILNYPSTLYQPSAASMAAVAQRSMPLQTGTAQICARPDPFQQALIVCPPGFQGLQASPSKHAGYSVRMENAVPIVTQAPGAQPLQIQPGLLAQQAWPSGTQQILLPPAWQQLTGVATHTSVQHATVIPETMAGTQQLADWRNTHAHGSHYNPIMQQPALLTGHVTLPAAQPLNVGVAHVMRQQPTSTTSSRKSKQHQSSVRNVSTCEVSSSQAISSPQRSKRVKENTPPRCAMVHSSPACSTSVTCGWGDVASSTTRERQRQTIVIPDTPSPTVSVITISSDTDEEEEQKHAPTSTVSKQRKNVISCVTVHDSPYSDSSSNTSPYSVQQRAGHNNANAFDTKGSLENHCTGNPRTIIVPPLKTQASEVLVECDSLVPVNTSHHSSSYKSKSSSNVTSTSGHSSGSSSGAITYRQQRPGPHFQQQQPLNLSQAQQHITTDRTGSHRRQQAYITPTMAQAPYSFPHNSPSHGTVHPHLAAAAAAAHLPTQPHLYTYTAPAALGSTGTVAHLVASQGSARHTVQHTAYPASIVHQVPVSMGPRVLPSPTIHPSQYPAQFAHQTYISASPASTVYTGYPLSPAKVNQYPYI
Chain of Serine/threonine-protein kinase Sgk1 (Homo sapiens) (O00141 whole entry): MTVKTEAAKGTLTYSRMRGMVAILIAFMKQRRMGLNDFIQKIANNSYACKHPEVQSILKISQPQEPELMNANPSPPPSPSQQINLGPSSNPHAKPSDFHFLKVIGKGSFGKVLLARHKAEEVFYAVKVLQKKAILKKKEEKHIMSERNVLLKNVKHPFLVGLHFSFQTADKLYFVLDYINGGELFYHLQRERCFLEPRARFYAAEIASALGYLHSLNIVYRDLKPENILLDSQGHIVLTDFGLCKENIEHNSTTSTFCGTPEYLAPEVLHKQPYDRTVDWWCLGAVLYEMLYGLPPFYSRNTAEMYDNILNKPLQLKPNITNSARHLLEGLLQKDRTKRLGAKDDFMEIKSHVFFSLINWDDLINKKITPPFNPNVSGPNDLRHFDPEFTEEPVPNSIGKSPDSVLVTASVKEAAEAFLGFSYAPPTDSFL
Chain of Phosphorylase b kinase gamma catalytic chain, skeletal muscle/heart isoform (Q16816 whole entry, canonical isoform): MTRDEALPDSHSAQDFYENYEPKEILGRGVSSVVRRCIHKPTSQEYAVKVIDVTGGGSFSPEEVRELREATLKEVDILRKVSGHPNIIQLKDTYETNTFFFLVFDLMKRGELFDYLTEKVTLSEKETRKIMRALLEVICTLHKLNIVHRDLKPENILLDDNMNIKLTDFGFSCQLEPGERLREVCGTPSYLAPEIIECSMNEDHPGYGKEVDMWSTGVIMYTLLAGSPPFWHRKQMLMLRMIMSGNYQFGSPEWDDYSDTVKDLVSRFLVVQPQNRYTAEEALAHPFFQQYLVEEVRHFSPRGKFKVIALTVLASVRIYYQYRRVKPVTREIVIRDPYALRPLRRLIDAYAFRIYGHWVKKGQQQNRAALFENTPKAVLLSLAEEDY

Activity [1]: 101%
Activity [2]: 75%
Activity [3]: 19%
Activity [4]: 87%
Activity [5]: 52%
Activity [6]: 75%
Activity [7]: 73%
Activity [8]: 103%
Activity [9]: 59%
Activity [10]: 21%
Activity [11]: 61%
Activity [12]: 92%
Activity [13]: 75%
Activity [14]: 33%
Activity [15]: 110%
Activity [16]: 102%
Activity [17]: 38%
Activity [18]: 78%
inhibition [19]: 81%
IC50 [20]: 3.47 µM
AUC(0-inf) [21]: 223 µM·h
half-life [22]: 2.76 h
half-life [23]: 3.11 h
SMILES: N#Cc1cnc(Nc2cc(NC[C@H]3CNCCO3)c(C(F)(F)F)cn2)cn1 [SRA-737]
Activity (HT-29): Active
Activity (SW-620): Active
Activity (Mus musculus [24]): Active
inhibition (Mus musculus [25]): Active
Activity [26]: Toxic
Activity [27]: Toxic
Activity [28]: Non-Toxic

Source: ChEMBL document CHEMBL5653622 (Oncotarget, 2016)
